Tests used:
[1] = target: GABA-A receptor; anion channel; assay: Displacement of [3H]muscimol from GABA-A receptor in Sprague-Dawley rat spinal cord; format: protein-complex assay
Procedure, shortened: (§1)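 Synaptic membranes from adult rat tissue (cerebral cortex or spinal cord–brainstem) incubated with 5 nM [3H]muscimol plus increasing competitor concentrations in 50 mM Tris-citrate, pH 7.1, 30 min at 4 °C. Bound ligand separated by rapid filtration through glass fiber filters, three washes with ice-cold buffer, scintillation counting. Nonspecific binding defined with 200 µM unlabeled GABA. Mean of three experiments in triplicate.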

[2] = target: GABA-A receptor; anion channel; assay: Displacement of [3H]muscimol from GABA-A receptor in Sprague-Dawley rat cerebral cortex; format: tissue-based; procedure, shortened: as §1
[3] = Displacement of [3H]strychnine from strychnine-sensitive glycine receptor in rat spinal cord

SMILES | IC50 [1] [µM] | IC50 [2] [µM] | IC50 [3] [µM]
COc1c(N)cc2c(c1OC)-c1ccc(SC)c(=O)cc1[C@@H](NC(C)=O)CC2 | 1.9 | 5.4 | 39.9
COc1c(N[C@H]2O[C@@H](C)[C@H](O)[C@@H](O)[C@H]2O)cc2c(c1OC)-c1ccc(SC)c(=O)cc1[C@@H](NC(C)=O)CC2 | 3.8 | > 100 | 4.6
COc1c(NC2OC[C@@H](O)[C@H](O)[C@H]2O)cc2c(c1OC)-c1ccc(SC)c(=O)cc1[C@@H](NC(C)=O)CC2 (some centres undefined) | 3.3 | 7 | 3.3
COc1c(N[C@@H]2O[C@@H](C)[C@@H](O)[C@@H](O)[C@@H]2O)cc2c(c1OC)-c1ccc(SC)c(=O)cc1[C@@H](NC(C)=O)CC2 | 5.9 | 10.5 | 4.2
COc1c(N[C@@H]2O[C@H](CO)[C@@H](O)[C@H](O)[C@@H]2O)cc2c(c1OC)-c1ccc(SC)c(=O)cc1[C@@H](NC(C)=O)CC2 | 11.3 | > 100 | 13.1
COc1c(NC2OC[C@@H](O)[C@H](O)[C@@H]2O)cc2c(c1OC)-c1ccc(SC)c(=O)cc1[C@@H](NC(C)=O)CC2 (some centres undefined) | 4 | 9.7 | 4.1
COc1c(NC2OC[C@@H](O)[C@@H](O)[C@@H]2O)cc2c(c1OC)-c1ccc(SC)c(=O)cc1[C@@H](NC(C)=O)CC2 (some centres undefined) | 10.5 | 17.7 | 8.6
COc1c(NC2O[C@H](CO)[C@@H](O)[C@H](O)[C@H]2O)cc2c(c1OC)-c1ccc(SC)c(=O)cc1[C@@H](NC(C)=O)CC2 (some centres undefined) | 11.3 | 18 | 10.6
NCC(=O)O [GLYCINE] | – | – | 15.8
O=C1C[C@@H]2OCC=C3CN4CC[C@]56c7ccccc7N1[C@H]5[C@H]2[C@H]3C[C@H]46 [STRYCHNINE] | – | – | 0.014
COc1c(O[C@@H]2O[C@H](CO)[C@@H](O)[C@H](O)[C@H]2O)cc2c(c1OC)-c1ccc(SC)c(=O)cc1[C@@H](NC(C)=O)CC2 [THIOCOLCHICOSIDE] | 1.9 | 3.4 | 1.5

Reference: ChEMBL document CHEMBL1146873, “3-demethoxy-3-glycosylaminothiocolchicines: Synthesis of a new class of putative muscle relaxant compounds” (J Med Chem, 2006)
